Measurements published in ChEMBL document CHEMBL3400013, “Synthesis and biological activity evaluation of hydrazone derivatives based on a Tröger's base skeleton” (Bioorg Med Chem, 2015).
Calls of active or inactive are those of the source. No cut-off for these calls is given here.

Assays:
[1] = tested on: BJ; test: Selectivity index, ratio of IC50 for human BJ cells to IC50 for human p53-/- HCT116 cells; type: functional
[2] = tested on: Candida albicans; test: Antifungal activity against Candida albicans up to 200 uM after 24 to 48 hrs by broth microdilution method; type: functional, organism-based
[3] = Metal chelating activity of the compound assessed as formation of Ni2+ complex by UV-vis spectrometry; type: physicochemical
[4] = Metal chelating activity of the compound assessed as formation of Mn2+ complex by UV-vis spectrometry; type: physicochemical
[5] = Metal chelating activity of the compound assessed as formation of Co2+ complex by UV-vis spectrometry; type: physicochemical
[6] = tested on: BJ; test: Selectivity index, ratio of IC50 for human BJ cells to IC50 for human K562 cells; type: functional
[7] = tested on: Pseudomonas aeruginosa; test: Antimicrobial activity against Pseudomonas aeruginosa CCM 395 up to 200 uM after 24 to 48 hrs by broth microdilution method; type: functional, organism-based
[8] = Metal chelating activity of the compound assessed as formation of Fe3+ complex by UV-vis spectrometry; type: physicochemical
[9] = tested on: BJ; test: Cytostatic activity against human BJ cells after 72 hrs by MTT assay; type: ADME, cell-based
Procedure, shortened: (§1)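 Cells were seeded at 25,000–30,000 per well and pre-incubated for 24 h at 37°C in 5% CO2. Four-fold compound dilutions were added in duplicate and incubated for 72 h. MTT was added for 1–4 h, and formazan was dissolved in 10% aq SDS (pH 5.5) overnight at 37°C. OD was read at 540 nm. IC50 came from dose-response curves, mean ± SD of eight independent experiments.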

[10] = Metal chelating activity of the compound assessed as formation of Cr3+ complex by UV-vis spectrometry; type: physicochemical
[11] = tested on: A549; test: Cytostatic activity against human A549 cells after 72 hrs by MTT assay; type: functional, cell-based; details: A549, 72 h; procedure, shortened: as §1
[12] = tested on: A549; test: Selectivity index, ratio of IC50 for human BJ cells to IC50 for human A549 cells; type: functional
[13] = Cytostatic activity against human CEM-DNR cells after 72 hrs by MTT assay; type: functional, cell-based; procedure, shortened: as §1
[14] = tested on: Staphylococcus aureus; test: Antimicrobial activity against Staphylococcus aureus CCM 3953 up to 200 uM after 24 to 48 hrs by broth microdilution method; type: functional, organism-based
[15] = tested on: MRC5; test: Cytostatic activity against human MRC5 cells after 72 hrs by MTT assay; type: ADME, cell-based; details: MRC5, 72 h; procedure, shortened: as §1
[16] = Metal chelating activity of the compound assessed as formation of Cu2+ complex by UV-vis spectrometry; type: physicochemical
[17] = Cytostatic activity against human HCT116 cells after 72 hrs by MTT assay; type: functional, cell-based; details: HCT-116, 72 h; procedure, shortened: as §1
[18] = tested on: CEM-DNR; test: Selectivity index, ratio of IC50 for human MRC5 cells to IC50 for human CEM-DNR cells; type: functional
[19] = tested on: HCT-116; test: Selectivity index, ratio of IC50 for human MRC5 cells to IC50 for human p53-/- HCT116 cells; type: functional
[20] = tested on: MRC5; test: Selectivity index, ratio of IC50 for human MRC5 cells to IC50 for human K562-TAX cells; type: functional
[21] = tested on: Escherichia coli; test: Antimicrobial activity against Escherichia coli CCM 3954 up to 200 uM after 24 to 48 hrs by broth microdilution method; type: functional, organism-based
[22] = tested on: Nucleic Acid; test: Binding affinity to DNA (unknown origin) assessed as DNA intercalation by UV-visible spectrophotometry in presence of Cu2+; type: nucleic-acid assay
[23] = tested on: Nucleic Acid; test: Binding affinity to DNA (unknown origin) assessed as DNA intercalation by UV-visible spectrophotometry in presence of Co2+; type: nucleic-acid assay
[24] = tested on: Staphylococcus haemolyticus; test: Antimicrobial activity against methicillin-resistant Staphylococcus haemolyticus A1/16568 up to 200 uM after 24 to 48 hrs by broth microdilution method; type: functional, organism-based
[25] = tested on: Escherichia coli; test: Antimicrobial activity against multidrug-resistant Escherichia coli C/16702 up to 200 uM after 24 to 48 hrs by broth microdilution method; type: functional, organism-based
[26] = Metal chelating activity of the compound assessed as formation of Fe2+ complex by UV-vis spectrometry; type: physicochemical
[27] = tested on: BJ; test: Selectivity index, ratio of IC50 for human BJ cells to IC50 for human HCT116 cells; type: functional
[28] = tested on: BJ; test: Selectivity index, ratio of IC50 for human BJ cells to IC50 for human CCRF-CEM cells; type: functional; details: pooled result: one value given for 2 cell lines, strains, targets or settings
[29] = Metal chelating activity of the compound assessed as formation of Ca2+ complex by UV-vis spectrometry; type: physicochemical
[30] = tested on: Pichia kudriavzevii; test: Antifungal activity against Candida crusei up to 200 uM after 24 to 48 hrs by broth microdilution method; type: functional, organism-based
[31] = tested on: Nucleic Acid; test: Binding affinity to DNA (unknown origin) assessed as DNA intercalation by UV-visible spectrophotometry; type: nucleic-acid assay
[32] = Cytostatic activity against human p53-/- HCT116 cells after 72 hrs by MTT assay; type: functional, cell-based; details: HCT-116, 72 h; procedure, shortened: as §1
[33] = tested on: CCRF-CEM; test: Cytostatic activity against human CCRF-CEM cells after 72 hrs by MTT assay; type: functional, cell-based; procedure, shortened: as §1
[34] = Metal chelating activity of the compound assessed as formation of Mg2+ complex by UV-vis spectrometry; type: physicochemical
[35] = tested on: Nucleic Acid; test: Binding affinity to DNA (unknown origin) assessed as DNA intercalation by UV-visible spectrophotometry in presence of Fe3+; type: nucleic-acid assay
[36] = tested on: Enterococcus faecalis; test: Antimicrobial activity against Enterococcus faecalis CCM 4224 up to 200 uM after 24 to 48 hrs by broth microdilution method; type: functional, organism-based
[37] = tested on: K562; test: Selectivity index, ratio of IC50 for human MRC5 cells to IC50 for human K562 cells; type: functional
[38] = tested on: K562; test: Cytostatic activity against human K562 cells after 72 hrs by MTT assay; type: functional, cell-based; details: K562, 72 h; procedure, shortened: as §1
[39] = tested on: BJ; test: Selectivity index, ratio of IC50 for human BJ cells to IC50 for human K562-TAX cells; type: functional
[40] = tested on: A549; test: Selectivity index, ratio of IC50 for human MRC5 cells to IC50 for human A549 cells; type: functional
[41] = Metal chelating activity of the compound assessed as formation of Zn2+ complex by UV-vis spectrometry; type: physicochemical
[42] = tested on: Candida tropicalis; test: Antifungal activity against Candida tropicalis up to 200 uM after 24 to 48 hrs by broth microdilution method; type: functional, organism-based
[43] = Cytostatic activity against human K562-TAX cells after 72 hrs by MTT assay; type: functional, cell-based; procedure, shortened: as §1
[44] = tested on: Candida parapsilosis; test: Antifungal activity against Candida parapsilosis up to 200 uM after 24 to 48 hrs by broth microdilution method; type: functional, organism-based
[45] = tested on: BJ; test: Selectivity index, ratio of IC50 for human BJ cells to IC50 for human CEM-DNR cells; type: functional
[46] = tested on: Staphylococcus aureus; test: Antimicrobial activity against methicillin-resistant Staphylococcus aureus MRSA 4591 up to 200 uM after 24 to 48 hrs by broth microdilution method; type: functional, organism-based
[47] = tested on: Nucleic Acid; test: Binding affinity to DNA (unknown origin) assessed as DNA intercalation by UV-visible spectrophotometry in presence of Zn2+; type: nucleic-acid assay
[48] = tested on: Pseudomonas aeruginosa; test: Antimicrobial activity against multidrug-resistant Pseudomonas aeruginosa A/16575 up to 200 uM after 24 to 48 hrs by broth microdilution method; type: functional, organism-based
[49] = tested on: Nucleic Acid; test: Binding affinity to DNA (unknown origin) assessed as DNA intercalation by UV-visible spectrophotometry in presence of Ni2+; type: nucleic-acid assay
[50] = tested on: HCT-116; test: Selectivity index, ratio of IC50 for human MRC5 cells to IC50 for human HCT116 cells; type: functional

For `COc1cccnc1/C=N/NC(=O)c1ccc2c3c(ccc2c1)N1Cc2c(ccc4cc(C(=O)N/N=C/c5ncccc5OC)ccc24)N(C3)C1`, the “Ratio IC50” value [1] was 1, the Activity [2] was “inactive” and the Activity [3] was “Active”. For the same molecule, the Activity [4] was “Not Active”, the Activity [5] was “Active” and the “Ratio IC50” value [6] was 1.8. The Activity [7] was “inactive”, the Activity [8] was “Active” and the IC50 [9] was > 100 µM. For the same molecule, the Activity [10] was “Not Active”, the IC50 [11] was > 100 µM and the “Ratio IC50” value [12] was 1. For the same molecule, the IC50 [13] was 6.71 µM, the Activity [14] was “inactive” and the IC50 [15] was > 100 µM. The Activity [16] was “Active”, the IC50 [17] was 85.7 µM and the “Ratio IC50” value [18] was 14.9. The “Ratio IC50” value [19] was 1, the “Ratio IC50” value [20] was 34.1 and the Activity [21] was “inactive”. The Activity [22] was “Active”, the Activity [23] was “Active” and the Activity [24] was “inactive”. The Activity [25] was “inactive”, the Activity [26] was “Not Active” and the “Ratio IC50” value [27] was 1.2. The “Ratio IC50” value [28] was 2.7, the Activity [29] was “Not Active” and the Activity [30] was “inactive”. For the same molecule, the Activity [31] was “inactive”, the IC50 [32] was > 100 µM and the IC50 [33] was 36.6 µM. The Activity [34] was “Not Active”, the Activity [35] was “Active” and the Activity [36] was “inactive”. The “Ratio IC50” value [37] was 1.8, the IC50 [38] was 55.6 µM and the “Ratio IC50” value [39] was 34.1. For the same molecule, the “Ratio IC50” value [40] was 1, the Activity [41] was “Active” and the Activity [42] was “inactive”. The IC50 [43] was 2.93 µM, the Activity [44] was “inactive” and the “Ratio IC50” value [45] was 14.9. For the same molecule, the Activity [46] was “inactive”, the Activity [47] was “Active” and the Activity [48] was “inactive”. For the same molecule, the Activity [49] was “Active” and the “Ratio IC50” value [50] was 1.2.
